# Compound activity: PubChem, several laboratories
# Most compounds without a hit are left out; they make up all but 3.7% or so of the library.
# Myeloid diff MLP: compounds promoting myeloid differentiation | calls only at 10 µM | ER-HoxA9 myeloid progenitors, lysozyme-GFP differentiation, flow cytometry | actives 1% (n = 360,000);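 active = normalized GFP-positive differentiation at or above the plate's own cutoff, the solvent-only control mean plus 3 SD; inconclusive = no clear call, values can overlap the other calls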;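 note: cells exposed to compound for four days before flow analysis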
# EBI2 block: blocks human EBI2 receptor beta-arrestin signaling. P32249. EBI2 beta-arrestin recruitment, luminescence, 7a,25-OHC stimulated. AID 651636. inhibition, % at 5 µM. actives 0.81% (n = 360,000); in the data active = inhibition above about 38%;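 note: enzyme fragment complementation signal reports receptor beta-arrestin coupling in cells; 0% = agonist plus DMSO wells and 100% = wells without agonist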
# Target sequence (P32249 whole entry, looked up, the tested form may be a part): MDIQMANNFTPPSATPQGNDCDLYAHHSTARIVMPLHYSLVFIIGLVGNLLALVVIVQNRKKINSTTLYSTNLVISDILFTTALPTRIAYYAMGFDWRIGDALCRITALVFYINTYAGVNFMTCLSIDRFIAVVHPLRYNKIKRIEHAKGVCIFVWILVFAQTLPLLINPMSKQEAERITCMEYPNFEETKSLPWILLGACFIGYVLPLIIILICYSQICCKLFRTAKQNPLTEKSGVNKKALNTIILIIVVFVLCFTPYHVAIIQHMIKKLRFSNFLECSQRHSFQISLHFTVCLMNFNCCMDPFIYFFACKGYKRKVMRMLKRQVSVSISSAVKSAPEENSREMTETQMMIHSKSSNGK
# MC4R antag cAMP: antagonists of human melanocortin 4 receptor (MC4R); P32245; MC4R-expressing cells, MTII-stimulated cAMP, LANCE TR-FRET; inhibition, % at 6.5 µM; actives 0.48% (n = 360,000);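 active = inhibition above its plate's cutoff, the mean of tested wells on that plate plus 3 SD, cut at about 29% in these data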;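 note: 0% = Melanotan II alone and 100% = Melanotan II plus saturating MCL0020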
# Target sequence (P32245 whole entry, looked up): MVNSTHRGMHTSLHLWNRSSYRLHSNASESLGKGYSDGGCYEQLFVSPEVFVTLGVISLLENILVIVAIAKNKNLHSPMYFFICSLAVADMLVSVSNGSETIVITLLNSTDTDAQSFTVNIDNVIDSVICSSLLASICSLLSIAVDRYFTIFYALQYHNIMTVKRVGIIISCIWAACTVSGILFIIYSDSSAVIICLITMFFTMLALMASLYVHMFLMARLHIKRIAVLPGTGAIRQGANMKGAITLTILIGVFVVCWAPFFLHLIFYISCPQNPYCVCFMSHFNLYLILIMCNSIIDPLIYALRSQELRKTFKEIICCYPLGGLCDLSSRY
#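 Assay system: U2OS cells stably expressing human melanocortin 4 receptor (MC4R) / Dosing: 6.5 µM / Timing: compound 30 min, challenge 1 h, detection 1 h / Measured by: Eu-cAMP/anti-cAMP TR-FRET, emission 671 nm / Replicates: singlicate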
# MC4R barr agon: activates human MC4R beta-arrestin recruitment; P32245; U2OS MC4R beta-arrestin complementation, luminescence; percent of melanotan II response, DMSO zero; activation, % at 8.9 µM; actives 0.98% (n = 360,000);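 active = activation above a per-plate cutoff, the mean activation of sample wells on that plate plus 3 SD, cut at about 8% in these data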
# Granule exo inh: lytic granule exocytosis inhibition. actives 0.66% (n = 360,000). TALL-104 LAMP-1 surface exposure, flow cytometry; cells stimulated with thapsigargin and PMA. inhibition, % at 10 µM;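 active = inhibition above about 55%, limit read from the data; inconclusive = no clear call, values can overlap the other calls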
# MC4R barr ag: human MC4R beta-arrestin agonism confirmation; actives 31% (n = 2,400); U2OS MC4R beta-arrestin recruitment, luminescence; scaled DMSO 0%, Melanotan II 100%; shares compounds with MC4R barr agon; activation, % at 8.9 µM; AID 602192;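 active = mean activation across replicates above the hit cutoff set in the earlier primary screen, cut at about 8% in these data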
# MOR DOR agonist: counter-screen for MC4R agonists: agonists of mu-delta opioid heterodimer; AID 602194; U2OS PathHunter beta-arrestin, beta-gal luminescence; percent of deltorphin B response, DMSO zero; shares compounds with MC4R barr agon; activation, % at 9.2 µM; actives 5.8% (n = 2,400);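 active = mean activation across replicates exceeds the hit threshold derived in the earlier primary screen, cut at about 18% in these data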;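 note: 100% = deltorphin B at 0.9 µM final and 0% = DMSO alone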
# Active calls of the source: *; i = inactive; u = inconclusive; x = no result given.
SMILES,Myeloid diff MLP,EBI2 block,MC4R antag cAMP,MC4R barr agon,Granule exo inh,MC4R barr ag,MOR DOR agonist
COc1ccc(-c2csc(C3=C(O)CN(Cc4ccc(Cl)cc4)C3=N)n2)cc1OC,i,12.5,6.4,102.5*,0.2,21.3*,11.0
COc1ccc(Cc2nnc(NC(=O)CSc3ccccc3)s2)cc1,i,1.2,-5.7,13.8*,1.1,3.5,3.1
CCCn1c2ccccc2c2cnn(CC(=O)NC3CCCCC3)c(=O)c21,i,-6.2,-2.2,-2.4,-22.4,x,x
O=C(Nc1ccc2c(c1)Cc1ccccc1-2)c1ccccc1F,i,-2.0,5.9,10.7*,-3.4,1.2,4.9
O=C(CNCC1CCCCC1)Nc1ccc(OC(F)(F)F)cc1,i,-4.8,-2.7,14.6*,2.3,8.1,8.9
N#CCSc1ccccc1NC(=O)COC(=O)C1CCN(C(=O)c2ccc(Cl)cc2)CC1,i,-6.2,13.0,1.1,9.0,x,x
CC1(C(=O)NS(=O)(=O)c2ccc(C#N)cc2)CCN1C(=O)Cc1ccc(-c2ccccc2)cc1 (centres undefined),i,-8.0,3.5,-2.1,-1.9,x,x
O=C(CN1CCN(S(=O)(=O)c2cccc(Cl)c2)CC1)NCC1(N2CCOCC2)CCCCC1,i,-11.1,9.6,-3.6,-3.3,x,x
CCOC(=O)Cn1c(=N)n(CCOc2ccc(OC)cc2)c2ccccc21,i,-8.4,1.9,-1.1,0.8,x,x
CCOc1ccc(-n2nnnc2SCC(=O)c2ccccc2)cc1,i,14.6,10.3,16.0*,-5.9,-2.8,1.6
O=C(Nc1cccc(NC(=S)NC(=O)c2cccs2)c1)c1ccccc1,i,6.5,6.0,11.8*,1.0,18.6*,5.5
COc1ccccc1CNC(=O)CSc1ccc(-c2cccc([N+](=O)[O-])c2)nn1,i,-4.4,0.4,-2.5,-0.3,x,x
CCc1ccc(/C=C2/C(=O)N(c3ccccc3)C(=S)N2CC(=O)OC)s1,i,6.9,4.4,10.3*,-8.4,7.3,5.9
COc1ccc(CNC(=O)[C@@H]2CC=C[C@@H]3CCN(Cc4ccc(Cl)c(Cl)c4)C(=O)[C@@H]32)cc1,i,13.4,0.7,17.7*,0.5,8.8*,3.3
COC(=O)[C@@H](Cc1c[nH]c2ccccc12)NC(=O)CCC(=O)c1ccc(Br)cc1,i,20.0,13.5,-0.7,-5.7,x,x
Nc1c(C(=O)Nc2ccccc2Cl)nnn1-c1ccc2c(c1)OCCO2,i,8.7,9.5,15.7*,47.2,2.0,3.6
COC(=O)c1c(NC(=O)CSc2ncnc3ccccc23)sc(C)c1C,i,15.7,-4.2,14.6*,-10.9,1.5,1.9
COc1ccc(S(=O)(=O)N2CCOCC2)cc1NC(=O)c1ccccc1-c1ccc(C(F)(F)F)cc1,i,14.1,17.9,10.0*,0.2,-0.4,2.2
COc1ccc2nc(SCC(=O)NC3(C#N)CCCCC3)[nH]c2c1,i,0.2,-0.2,-1.8,-10.7,x,x
COc1ccc(CN(C)C(=O)CNC(=O)c2ccc3ccccc3c2)c(OC)c1,i,7.0,3.9,-2.5,-9.4,x,x
O=C(NC(=S)Nc1cccc(NC(=O)c2ccccc2Cl)c1)c1cccs1,i,-2.7,0.6,14.2*,8.3,1.0,0.9
Cc1ccccc1NC(=O)c1cc2c(=O)n3cccc(C)c3nc2s1,i,4.0,8.0,19.4*,-8.3,4.5,7.8
O=C(CCCCn1c(=O)c2ccccc2n(Cc2ccc(Cl)cc2)c1=O)NCc1ccco1,i,12.0,-4.2,11.6*,-1.5,0.0,4.4
CCOc1cc(/C=N/NC(=O)CSc2nnc(C)s2)ccc1OCc1ccccc1Cl,i,15.9,12.8,11.2*,1.5,5.0,6.8
COCCCn1c(=O)/c(=C\c2ccccc2OC(C)C)s/c1=C(/C#N)C(=O)Nc1ccc(C(=O)O)cc1,i,-22.2,22.0,2.4,3.3,x,x
SMILES,Myeloid diff MLP,EBI2 block,MC4R antag cAMP,MC4R barr agon,Granule exo inh,MC4R barr ag,MOR DOR agonist
O=C(CSc1nc2c(c(C(F)(F)F)n1)CCc1ccccc1-2)NCc1ccco1,i,4.8,9.6,-0.9,-2.0,x,x
O=C(N/N=C/c1ccccc1)c1ccc(OCc2ccccc2)cc1,i,29.9,0.2,11.9*,-8.6,3.2,4.3
Cc1cc(C)c(S(=O)(=O)N2CCN(C(=O)c3c(C)nn(-c4ccccc4)c3Cl)CC2)c(C)c1,i,-7.1,15.6,0.5,5.2,x,x
C[C@H]1CN([C@@H](C)CO)C(=O)c2cc(Br)cnc2O[C@@H]1CN(C)C(=O)NC1CCCCC1,i,-2.1,5.0,-0.9,-2.1,x,x
O=C(Nc1ccc2c(c1)Cc1ccccc1-2)c1ccc(Br)o1,i,3.2,2.8,10.3*,-2.4,-1.2,4.4
O=C1NCCCC1C(=O)N/N=C/c1cc([N+](=O)[O-])ccc1O (centres undefined),i,1.7,13.2,-4.3,-3.9,x,x
COc1ccc(/C=N/NC(=O)c2ccc(COc3ccccc3Cl)o2)c(OC)c1C,i,-2.5,-3.4,17.1*,-1.9,18.5*,10.2
CC(=O)c1ccc(N2CCN(S(=O)(=O)c3cc4c(cc3C)NC(=O)CO4)CC2)cc1,i,-2.4,6.8,15.8*,2.8,0.8,1.8
CCOc1ccc(S(=O)(=O)N2CCN(C(=O)c3ccco3)CC2)cc1,x,-7.3,0.1,-1.2,-0.1,x,x
CC(C)c1ccccc1NC(=O)COC(=O)Cc1c[nH]c2ccccc12,i,-3.9,2.9,-0.3,-3.1,x,x
COc1ccccc1N1C(=O)c2ccccc2NC1c1ccncc1 (centres undefined),i,-14.9,3.3,-1.5,-2.0,x,x
Cc1nc(Nc2cccc(Cl)c2)c2oc3ccccc3c2n1,i,2.7,0.8,1.6,38.0,x,x
CCOC(=O)Cn1c2c(c(=N)c3c1CCC3)CCC2,i,-6.2,-0.1,2.0,2.1,x,x
Cc1ccccc1OCC(=O)N/N=C/c1cn(Cc2ccccc2)c2ccccc12,i,9.2,-15.2,33.0*,-6.1,12.1*,4.5
C/C(=N\NC(=O)c1ccccc1F)c1cccc(NC(=O)c2ccc(C)cc2)c1,i,5.0,14.9,-2.2,3.2,x,x
CC(C)[C@@H]1Cc2[nH]n(C)c(=O)c2[C@H](c2ccc(Cl)cc2)O1,i,-6.7,x,x,-3.1,x,x
Cc1ccc2nc(-c3cccc(NC(=O)c4ccc5c(c4)OCCO5)c3)oc2c1,i,-4.9,11.7,22.8*,1.4,2.2,3.8
CCCCCCCCCCCC1N=C(N)NC(CCCO)=C1C(=O)OC (centres undefined),x,-10.1,6.6,12.5*,-12.4,25.6*,5.3
C/C(CCc1ccccc1)=N\NC(=O)C(=O)Nc1cccc(Cl)c1,i,-6.5,-4.2,2.1,-0.5,x,x
